inhibition, IC50 and EC50 data for 51 molecules are collected here from ChEMBL document CHEMBL4229558, “Elongation of the Hydrophobic Chain as a Molecular Switch: Discovery of Capsaicin Derivatives and Endogenous Lipids as Potent Transient Receptor Potential Vanilloid Channel 2 Antagonists” (J Med Chem, 2018).

Molecules are shown by their SMILES. pEC50, pIC50: −log10 of the molar value. Calls of active or inactive are those of the source. The calls are words filed in the database; no cut-off is given here.

Test [1] addresses T1, Transient receptor potential cation channel subfamily V member 2 (Rattus norvegicus) (UniProt Q9WUD2).
T1 sequence (whole entry): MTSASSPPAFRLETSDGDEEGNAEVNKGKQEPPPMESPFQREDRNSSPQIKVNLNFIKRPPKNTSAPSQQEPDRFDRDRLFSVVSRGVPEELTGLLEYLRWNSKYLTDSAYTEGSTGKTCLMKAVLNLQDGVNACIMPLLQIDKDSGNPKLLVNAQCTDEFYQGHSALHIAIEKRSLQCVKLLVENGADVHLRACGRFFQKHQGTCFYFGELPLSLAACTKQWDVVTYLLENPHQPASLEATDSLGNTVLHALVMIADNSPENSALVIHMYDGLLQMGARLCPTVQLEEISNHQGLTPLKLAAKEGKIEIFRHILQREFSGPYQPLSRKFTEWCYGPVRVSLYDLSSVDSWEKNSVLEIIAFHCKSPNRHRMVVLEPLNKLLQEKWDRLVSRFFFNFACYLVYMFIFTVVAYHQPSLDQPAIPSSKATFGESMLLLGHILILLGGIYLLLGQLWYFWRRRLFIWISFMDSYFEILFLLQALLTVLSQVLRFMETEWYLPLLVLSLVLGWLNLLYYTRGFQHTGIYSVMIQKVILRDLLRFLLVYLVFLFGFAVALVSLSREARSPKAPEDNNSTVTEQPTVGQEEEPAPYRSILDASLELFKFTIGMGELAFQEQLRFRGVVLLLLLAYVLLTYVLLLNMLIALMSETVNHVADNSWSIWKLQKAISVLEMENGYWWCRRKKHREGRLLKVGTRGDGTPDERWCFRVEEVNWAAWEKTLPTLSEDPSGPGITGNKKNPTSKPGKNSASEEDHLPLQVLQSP
The experiment in a line: Non-competitive antagonist activity at recombinant rat TRPV2 expressed in HEK293 cells assessed as inhibition of LPC-induced Ca2+ levels preincubated for 5 mins followed by agonist addition by Fuo-4-AM dependent spectrofluorimetry based Schild analysis. It is filed as cell-based. The method in brief: (§1)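 Schild analysis in rat TRPV2-HEK-293 cells by fluorometric Ca2+ assay. Full LPC or CBD concentration–response curves are run at increasing antagonist concentrations. Each agonist concentration is expressed as percent of its effect at 2x10-4 M without antagonist.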

In test [2] the target is T2, Transient receptor potential cation channel subfamily V member 2 (Rattus norvegicus, UniProt Q9WUD2).
T2 sequence (Q9WUD2 whole entry): T1 sequence (whole entry)
The test can be described thus: Antagonist activity at recombinant rat TRPV2 expressed in HEK293 cells assessed as inhibition of CBD-induced Ca2+ levels preincubated for 5 mins followed by agonist addition by Fuo-4-AM based spectrofluorimetry. The test is classed as cell-based. Put shortly: (§2)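 HEK-293 cells heterologously expressing rat TRPV2, fluorometric intracellular Ca2+ assay. Cells are preincubated 5 min with varying test concentrations, then challenged with LPC (3 µM) or CBD (2 µM). Inhibition of the agonist-evoked [Ca2+]i rise gives IC50 (µM).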

Test [3] addresses T1, Transient receptor potential cation channel subfamily V member 2 (Rattus norvegicus). The test can be described thus: Non-competitive antagonist activity at recombinant rat TRPV2 expressed in HEK293 cells assessed as inhibition of CBD-induced Ca2+ levels preincubated for 5 mins followed by agonist addition by Fuo-4-AM dependent spectrofluorimetry based Schild analysis. It is filed as cell-based. The method in brief:
as §1

Test [4] has as its target T2, Transient receptor potential cation channel subfamily V member 2. The experiment in a line: Antagonist activity at recombinant rat TRPV2 expressed in HEK293 cells assessed as inhibition of LPC-induced Ca2+ levels preincubated for 5 mins followed by agonist addition by Fuo-4-AM based spectrofluorimetry. The test is classed as cell-based. Put shortly: as §2
Test [5] has as its target Transient receptor potential cation channel subfamily V member 1 (Homo sapiens, UniProt Q8NER1). The experiment in a line: Agonist activity at recombinant human TRPV1 expressed in HEK293 cells assessed as induction of Ca2+ levels by Fuo-4-AM based spectrofluorimetry.

Chain of Transient receptor potential cation channel subfamily V member 1 (Q8NER1 whole entry): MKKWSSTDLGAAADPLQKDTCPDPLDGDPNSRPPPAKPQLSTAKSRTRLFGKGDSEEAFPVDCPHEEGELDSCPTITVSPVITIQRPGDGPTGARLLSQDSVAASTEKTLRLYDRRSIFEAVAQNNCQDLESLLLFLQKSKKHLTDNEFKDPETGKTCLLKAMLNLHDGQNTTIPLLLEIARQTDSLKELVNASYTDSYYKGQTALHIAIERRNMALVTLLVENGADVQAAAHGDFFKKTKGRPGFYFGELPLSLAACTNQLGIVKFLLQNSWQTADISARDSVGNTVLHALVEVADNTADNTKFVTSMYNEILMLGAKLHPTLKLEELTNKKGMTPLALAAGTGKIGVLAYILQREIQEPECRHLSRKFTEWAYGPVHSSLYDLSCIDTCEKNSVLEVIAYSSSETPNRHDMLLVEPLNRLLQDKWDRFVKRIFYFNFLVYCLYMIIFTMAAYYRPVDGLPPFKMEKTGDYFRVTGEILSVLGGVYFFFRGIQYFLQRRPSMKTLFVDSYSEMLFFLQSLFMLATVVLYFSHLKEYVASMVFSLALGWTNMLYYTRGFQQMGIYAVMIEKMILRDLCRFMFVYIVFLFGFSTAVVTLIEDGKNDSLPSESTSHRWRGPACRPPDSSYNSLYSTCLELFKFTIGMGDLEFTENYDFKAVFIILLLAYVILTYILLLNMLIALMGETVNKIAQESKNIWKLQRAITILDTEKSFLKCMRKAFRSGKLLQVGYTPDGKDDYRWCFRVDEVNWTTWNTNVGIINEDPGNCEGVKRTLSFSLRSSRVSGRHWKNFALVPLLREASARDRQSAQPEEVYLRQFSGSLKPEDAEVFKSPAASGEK

As for `CCCCCCCC/C=C\CCCCCCCC[Se]C[C@H](N)C(=O)NCc1ccc(O)c(OC)c1`, the inhibition result in test [1] and in test [3] was “Active” each time. Also, the pIC50 was 6.01 in test [2] and 5.77 in test [4].

`CCCCCCCC/C=C\CCCCCCCCSC[C@H](N)C(=O)NCc1ccc(O)c(OC)c1`: the pIC50 in test [4] is 5.72. As for `CCCCCCCC/C=C\CCCCCCCC[Se]CCC(=O)NCc1ccc(O)c(OC)c1`, the pIC50 was 5.49 in test [2] and 5.74 in test [4]. The like results for `CCCCCC/C=C\CCCCCCCC(=O)NCCO` were, in that order, 5.77 and 5.46. The like results for `CCCCCCCCCCCCCCCCCCCC(=O)NCc1ccc(O)c(OC)c1` were, in that order, less than 5.00 and 5.51. Consider `CCCCCCCCCCCCCCCC(N)=O` [PALMITAMIDE], for which the pIC50 in test [2] and in test [4] was less than 5.00 in each case. For `CCCCCCCC/C=C\CCCCCCCCCCCC(=O)O` [ERUCIC ACID], the pIC50 in test [2] and in test [4] was less than 5.00 throughout. Consider `CC/C=C\C/C=C\C/C=C\C/C=C\C/C=C\C/C=C\CCC(=O)NCCO`, for which the pIC50 in test [2] is 5.79; in test [4], less than 5.00. `CCCCCCCC/C=C\CCCCCCCCSCCC(=O)NCc1ccc(O)c(OC)c1`: the pIC50 in test [4] is 5.60. As for `CCCCC/C=C\C/C=C\CCCCCCCC[Se]CCC(=O)NCc1ccc(O)c(OC)c1`, the pIC50 in test [2] was 5.64; in test [4] it was 5.85.

Consider `CCCCCCCCCCCCCCCC[Se]CCC(=O)NCc1ccc(O)c(OC)c1`, for which, in test [4], the pIC50 is 5.37. With `CCCCCCCC/C=C\CCCCCCCCCCCC(=O)NCCO`, the inhibition result in test [1] was “Active”. Also, the pIC50 was less than 5.00 in test [2] and 6.13 in test [4]. For `CCCCCCCCCCCCCCCCOC(=O)CSCCC(=O)NCc1ccc(O)c(OC)c1`, the pIC50 in test [4] is less than 5.00. For the molecule `CCCCC/C=C\C/C=C\CCCCCCCC(=O)NCCO` [LINOLEOYLETHANOLAMIDE], the pIC50 in test [2] is 6.19; in test [4], 5.85. The like results for `CCCCC/C=C\C/C=C\CCCCCCCCCCCC(=O)O` were, in that order, less than 5.00 and less than 5.00.

`CCCCCCCC/C=C\CCCCCCCC(=O)NCCO` [OLEOYLETHANOLAMIDE]: the pIC50 in test [2] was 5.27; in test [4], 5.74. The like results for `CCCCCCCC/C=C\CCCCCCCC(=O)O` [OLEIC ACID] were, in that order, less than 5.00 and less than 5.00. The like results for `CCCCCCCCCCCCCCCCCCCC(N)=O` were, in that order, less than 5.00 and less than 5.00. Turning to `CCCCCCCC/C=C\CCCCCCCC(=O)NCc1ccc(O)c(OC)c1` [OLVANIL], the inhibition entry in test [1] and in test [3] was “Active” in each case. Moreover, the pIC50 in test [2] is 5.77; in test [4], 6.80. Take `CCCCCCCCCCCCCCCC(=O)O` [PALMITIC ACID]: the pIC50 in test [2] and in test [4] was less than 5.00 throughout. With `CCCCC/C=C\C/C=C\CCCCCCCC(=O)NCc1ccc(O)c(OC)c1`, the pIC50 in test [2] was 5.68; in test [4], 5.59. The like results for `CCCCCCCCCCCCCCCCCCCC(=O)NCCO` were, in that order, less than 5.00 and less than 5.00. The like results for `CCCCCCCCCCCCCCCC(=O)NCc1ccc(O)c(OC)c1` were, in that order, less than 5.00 and less than 5.00.

As for `CC/C=C\C/C=C\C/C=C\C/C=C\C/C=C\CCCC(=O)NCCO`, the pIC50 was 5.64 in test [2] and less than 5.00 in test [4]. In the case of `CCCCCCCCCCCCCCCCCC(N)=O` [OCTADECANOIC ACID AMIDE], the pIC50 in test [2] and in test [4] was less than 5.00 in each case. With `CCCCCC[C@H](C/C=C\CCCCCCCCSCCC(=O)NCc1ccc(O)c(OC)c1)OC(=O)Cc1ccccc1`, in test [4], the pIC50 is less than 5.00. In the case of `CCCCC/C=C\C/C=C\C/C=C\C/C=C\CCCC(=O)NCCO` [ANANDAMIDE], the results for the pIC50 in test [2] and in test [4] were 6.02 and 5.07, respectively. The like results for `CCCCCCCCCCCCCCCC(=O)N/N=C/c1ccc(O)c(OC)c1` were, in that order, 5.22 and 6.55. As for `NCCOB(c1ccccc1)c1ccccc1`, the pEC50 in test [5] was 3.89. As to `CCCCCCCCCCCCCCCC(=O)NCCO` [PALMIDROL], the pIC50 in test [2] and in test [4] was less than 5.00 in each case. For `CCCCCCCCCCCCCCCCCC(=O)NCCO` [N-(2-HYDROXYETHYL)STEARAMIDE], the pIC50 in test [2] and in test [4] was less than 5.00 each time. For the molecule `CCCCCC[C@@H](O)C/C=C\CCCCCCCC[Se]CCC(=O)NCc1ccc(O)c(OC)c1`, the figures for the pIC50 in test [2] and in test [4] were 5.85 and less than 5.00, respectively. Besides, the inhibition result in test [3] is “Active”. Regarding `CCCCCC[C@H](C/C=C\CCCCCCCC[Se]CCC(=O)NCc1ccc(O)c(OC)c1)OC(=O)Cc1ccccc1`, the pIC50 in test [2] is 5.64; in test [4], less than 5.00.

As to `CCCCCCCCCCCCCCCCSC[C@H](N)C(=O)NCc1ccc(O)c(OC)c1`, the pIC50 in test [4] was 5.85. Turning to `CCCCCCCCCCCCCCCCCC(=O)NCc1ccc(O)c(OC)c1`, the pIC50 in test [2] and in test [4] was less than 5.00 in each case. `CCCCCCCC/C=C\CCCCCCCCCCCC(=O)NCc1ccc(O)c(OC)c1`: the pIC50 is 5.82 in test [2] and 6.31 in test [4].

For `CCCCCCCC/C=C\CCCCCCCC(=O)N/N=C/c1ccc(O)c(OC)c1`, the figures for the pIC50 in test [2] and in test [4] were 5.52 and 6.92, respectively. The like results for `CCCCC/C=C\C/C=C\CCCCCCCCCCCC(=O)NCc1ccc(O)c(OC)c1` were, in that order, 5.74 and 6.09.

Turning to `CCCCCC[C@@H](O)C/C=C/CCCCCCCC(=O)NCc1ccc(O)c(OC)c1`, the figures for the pIC50 in test [2] and in test [4] were 5.12 and less than 5.00, respectively. The like results for `CCCCCCCC/C=C\CCCCCCCC(N)=O` [OLEAMIDE] were, in that order, 5.68 and 5.68. Turning to `CCCCCC[C@@H](O)C/C=C\CCCCCCCCSCCC(=O)NCc1ccc(O)c(OC)c1`, the pIC50 in test [4] is less than 5.00. For the molecule `CCCCCCC(=O)CC(O)CCCCCCCCC(=O)NCc1ccc(O)c(OC)c1` (configuration not stated), the pIC50 in test [2] and in test [4] was less than 5.00 in each case. As for `CCCCC/C=C\C/C=C\CCCCCCCCSCCC(=O)NCc1ccc(O)c(OC)c1`, the pIC50 in test [2] is 5.55; in test [4], 5.85. As to `CCCCC/C=C\C/C=C\CCCCCCCC(N)=O`, the results for the pIC50 in test [2] and in test [4] were 5.92 and 5.66, respectively. The like results for `CCCCCCCC/C=C\CCCCCCCCCCCC(N)=O` were, in that order, 5.15 and 6.17. As for `CCCCCCCCCCCCCCCC[Se]C[C@H](N)C(=O)NCc1ccc(O)c(OC)c1`, the pIC50 in test [4] is 5.92.

Turning to `CCCCCCC(=O)C/C=C/CCCCCCCC(=O)NCc1ccc(O)c(OC)c1`, the pIC50 in test [2] is 5.36; in test [4], less than 5.00. The like results for `CCCCC/C=C\C/C=C\C/C=C\C/C=C\CCCC(=O)O` [ARACHIDONIC ACID] were, in that order, less than 5.00 and less than 5.00. On to `CCCCCCCCCCCCCCCCSCCC(=O)NCc1ccc(O)c(OC)c1`, for which the pIC50 in test [4] was 5.42. As to `CCCCCCCCCCCCCCCCCCCC(=O)O` [ARACHIDIC ACID], the negative-log IC50 (pIC50) in test [2] and in test [4] was less than 5.00 each time. Take `CCCCCCCCCCCCCCCCOC(=O)CSC[C@H](N)C(=O)NCc1ccc(O)c(OC)c1`: the pIC50 in test [4] was 5.85.

One may read the pIC50 as the IC50 on a negative log10 scale, so that one unit is a factor of ten. The term pEC50 denotes the negative decadic logarithm of the EC50, by convention in mol/L.
